Screening data from PubChem.
This is a sample that favours compounds with a hit; in the whole collection about 5.5% have one here.
Yeast growth inh – chemicals that inhibit yeast BB579 growth in restrictive medium (lifespan-shortening candidates); S. cerevisiae BB579 growth, OD615, 48 h; inhibition, % at 10 µM; 140,000 compounds, 0.51% hits; AID 804;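 active means inhibition above a set limit, 3 SD over the mean compound inhibition, cut at about 44% in these data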
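System: Saccharomyces cerevisiae DeaD strain BB579, replicative lifespan model yeast. Buffer or medium: restrictive glucose-based CSMM-D medium. Doses: one dose, 10 µM compound with 0.25% DMSO. Timing: 4 h preincubation and 48 h exposure at 30 °C. Detection: turbidity as optical density at 615 nm. Benchmarks: amphotericin B 10 µg/mL, positive.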
WT yeast gro inh – growth inhibition of WT yeast, mitochondrial fusion screen. AID 1362. inhibition, % at 10 µM. mitochondrial fusion phenotypic screen, WT strain. 190,000 compounds, 2.1% hits; in the data active means inhibition above about 58%; tested in S. cerevisiae
Cl transport mod – KCC2 (human) Cl- transport modulation. 190,000 compounds, 2.2% hits. AID 1456. B-score of Tl+ flux slope (higher = more flux/activation; lower = inhibition) at 10 µM. KCC2 cells, thallium flux FluoZin-2 fluorescence;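 active means thallium flux slope and its plate-corrected score both differing from the plate sample mean at a set confidence after two filtering rounds, in either direction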;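 further: slope of fluorescence scaled to starting intensity during 10 to 20 s after thallium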
Target sequence (Q9H2X9 whole entry, looked up): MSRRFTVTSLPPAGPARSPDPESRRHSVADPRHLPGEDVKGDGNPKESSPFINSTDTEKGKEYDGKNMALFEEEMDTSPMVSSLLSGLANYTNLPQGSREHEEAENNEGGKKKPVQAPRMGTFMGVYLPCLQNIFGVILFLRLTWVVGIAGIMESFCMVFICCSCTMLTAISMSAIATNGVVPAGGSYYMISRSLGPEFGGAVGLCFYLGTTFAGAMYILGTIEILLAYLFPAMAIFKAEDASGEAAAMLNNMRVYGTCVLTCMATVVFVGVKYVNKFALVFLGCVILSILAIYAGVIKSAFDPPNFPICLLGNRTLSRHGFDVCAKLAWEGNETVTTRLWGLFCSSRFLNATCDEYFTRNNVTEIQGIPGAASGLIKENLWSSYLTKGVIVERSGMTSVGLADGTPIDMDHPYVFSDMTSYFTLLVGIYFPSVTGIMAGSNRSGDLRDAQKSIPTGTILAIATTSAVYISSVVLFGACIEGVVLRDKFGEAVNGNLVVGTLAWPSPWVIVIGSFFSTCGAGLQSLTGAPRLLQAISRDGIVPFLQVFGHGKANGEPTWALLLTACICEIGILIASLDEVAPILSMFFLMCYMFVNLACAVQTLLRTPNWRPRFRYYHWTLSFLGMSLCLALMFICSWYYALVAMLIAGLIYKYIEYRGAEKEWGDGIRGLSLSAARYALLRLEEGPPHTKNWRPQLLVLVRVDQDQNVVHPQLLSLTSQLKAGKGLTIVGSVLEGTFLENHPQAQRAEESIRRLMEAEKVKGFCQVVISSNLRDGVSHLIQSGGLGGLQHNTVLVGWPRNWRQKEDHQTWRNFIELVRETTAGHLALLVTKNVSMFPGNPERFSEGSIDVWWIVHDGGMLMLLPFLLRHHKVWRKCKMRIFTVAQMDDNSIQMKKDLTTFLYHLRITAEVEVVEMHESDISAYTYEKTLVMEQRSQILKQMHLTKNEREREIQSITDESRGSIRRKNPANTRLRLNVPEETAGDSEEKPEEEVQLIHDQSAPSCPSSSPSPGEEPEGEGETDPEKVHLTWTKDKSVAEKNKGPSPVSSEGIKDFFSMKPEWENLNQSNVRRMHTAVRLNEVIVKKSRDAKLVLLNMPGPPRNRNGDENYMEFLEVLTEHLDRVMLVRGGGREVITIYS
RAM network inh – yeast RAM network inhibition; AID 868; S. cerevisiae dse1pr::URA3 reporter, 5-FOA growth OD615, 2 d; analog-sensitive cbk1-as2 kinase mutant strain; 190,000 compounds, 1.8% hits; inhibition, % at 50 µM;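 active means inhibition above a set limit, 3 SD over mean compound inhibition, cut at about 8.4% in these data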;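 further: 0% = DMSO-only wells with no growth and 100% = 10 µM 1-NA-PP1 full growth; inhibition rescues growth on 5-FOA so higher OD means more RAM inhibition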
Yeast lifespan up – yeast lifespan extension | AID 775 | S. cerevisiae growth with nicotinamide, OD615; deaD strain in restrictive glucose medium | 130,000 compounds, 0.68% hits | inhibition of the nicotinamide effect, % at 10 µM;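 active means inhibition above a set limit, placed 3 SD over the median of all compounds, cut at about 26% in these data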;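 further: 0% = nicotinamide-treated wells and 100% = cells grown without nicotinamide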
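assay system = DeaD-strain S. cerevisiae | buffer or medium = restrictive glucose medium | reagent = 1.5 mM nicotinamide | compound = 10 µM single point, 0.25% DMSO | incubation = 48 h compound exposure at 30 °C, humidified | signal = OD615 measurement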
The depositor's hits bear a star; x = not tested or not shown.

SMILES	Yeast growth inh	WT yeast gro inh	Cl transport mod	RAM network inh	Yeast lifespan up
COc1ccc(-c2cc(C(F)(F)F)nc(N3CCCCCC3)n2)cc1	-56	6	x	8.7*	-9
O=C(Nc1ccccc1)c1ccc(S(=O)(=O)N2CCCCC2)cc1	-34	0	1.2	2	-5
O=C(Cc1ccccc1[N+](=O)[O-])N1CCc2ccccc2C1	x	-3	-1	2	x
Cc1cc(C(F)F)n2nc(C(=O)Nc3sc4c(c3C#N)CCC4)nc2n1	-31	0	0.025	5	5
Cc1cc(N2CCN(c3ccccc3)CC2)nc(-n2nc(C)cc2C)n1	-22	72*	x	1	-5
O=C(COc1ccc(Cl)cc1)NCCSCc1cccc(Cl)c1	-17	79*	0.11	6	-6
CCc1c(C)sc(NC(=S)N2CC(C)OC(C)C2)c1C(=O)OC (configuration not stated)	x	64*	2.8	11*	x
O=C(Cc1ccc(S(=O)(=O)N2CCOCC2)s1)Nc1ccc2c(c1)CCC2	-50	9	-0.12	9.4*	-4
O=C(COc1ccc(Br)cc1Cl)NC1CCCCC1	-28	4	0.27	8.9*	4
O=C(NC(c1ccccc1)c1ccccc1)c1ccc(Br)o1	-10	4	-2.4	8	-12
Nc1nnc(CSCc2ccc(Cl)cc2Cl)s1	-8	10	-0.22	0	-7
O=[N+]([O-])c1ccc(COc2ccc(-c3[nH]ncc3-c3ccc(Cl)cc3)c(O)c2)cc1	-9	94*	0.25	1	2
Nc1ccc(N2CCCCC2)cc1N1CCCCC1	21	72*	0.27	0	-1
Cc1cc(C)c(NC(=O)c2cc3c(nc4sccn43)s2)c(C)c1	-26	75*	-0.24	0	-8
O=C(CN(c1ccc(Cl)cc1)S(=O)(=O)c1ccc(Cl)c([N+](=O)[O-])c1)NCCc1ccccc1	x	-1	-0.47	8.4*	x
S=C(Nc1cccc(Cl)c1Cl)Nn1cnnc1	16	-5	0.11	-2	0
O=C(/C=C/c1ccc(Cl)cc1Cl)N1CCN(c2ccccc2[N+](=O)[O-])CC1	-23	24	-0.17	8.6*	2
CCOc1ccccc1N/C(=N/c1nc(C)cc(C)n1)NC(=O)Nc1ccc(Cl)c(Cl)c1	-10	4	-0.39	2	-1
Cc1ccnn1CCC(=O)N1CCCC(CCC(=O)N2CCN(c3ccccn3)CC2)C1 (configuration not stated)	x	5	0.36	0	x
CCC(C)(C(=O)NC1CCCC1)N(C(=O)CC1NC(=O)NC1=O)c1ccc(C)cc1 (configuration not stated)	-35	3	x	0	-5
O=C(Nc1ccccc1C(=O)O)c1cccc(NC(=O)c2ccc(Br)o2)c1	2	-6	-3.2*	5	-5
Cc1cc(=O)c2cc(Cl)ccc2[nH]1	-3	23	-0.51	0	-13
CC(C)n1c(SCC(=O)NCc2ccco2)nc2c1c(=O)n(C)c(=O)n2C	-57	17	-0.007	1	1
C=CCc1ccc(OCCCCCN2CCOCC2)c(OC)c1	0	20	x	2	-7
O=C(CN1CCOCC1)Nc1cccc(C(=O)Nc2cccc(C(F)(F)F)c2)c1	-15	-8	-0.11	0	-15
SMILES	Yeast growth inh	WT yeast gro inh	Cl transport mod	RAM network inh	Yeast lifespan up
O=C(NCCc1c[nH]c2ccccc12)C(=O)NCC(c1ccco1)N1CCN(c2ccccc2F)CC1 (configuration not stated)	-17	30	1.5	7	2
O=C(NC(=S)Nc1nc2ccccc2s1)c1ccco1	-17	-5	37*	8.8*	2
Cc1ccc(C(=O)N2CCOCC2)c(F)c1F	x	-9	0.68	0	x
CC(=O)Nc1ccc(N=Cc2c(O)c(C(=O)Nc3ccccc3)cc3ccccc23)cc1	x	26	-0.76	2	x
CC(C)(C)c1[nH]nc2c1C(c1ccc(OC(=O)c3ccco3)cc1)C(C#N)=C(N)O2 (configuration not stated)	-84	-1	2	10*	-3
O=C(/C=N/O)NCCN1CCCCC1	-23	59*	x	1	-10
CN(c1ccccc1)S(=O)(=O)c1ccc(NC(=S)NC(=O)c2ccccc2)cc1	-18	30	3*	1	-13
CCCCNC(=S)Nc1ccccc1Cc1ccccc1	x	73*	0.012	1	x
CCOC(=O)C1=NNC2C(=O)N(C3CCCCC3)C(=O)C12 (configuration not stated)	-20	-15	-0.054	-1	2
O=[N+]([O-])c1ccc(N(c2ccccc2)c2ccccc2)cc1	-13	-2	2	10*	-23
Cc1ccccc1C(=O)NNC(=O)/C=C/c1ccccc1	x	-3	-1.3	1	x
Cc1cc(C)cc(NC(=S)NN)c1	x	24	1.7	2	x
COc1ccccc1OCCn1cc(/C=C(\C#N)C(=O)NCc2cccs2)c2ccccc21	-27	-9	-1	3	-5
CN(C)S(=O)(=O)c1cccc(C(=O)NCC2CCCO2)c1 (configuration not stated)	-30	97*	-1.1	1	-14
COc1ccc(N(CC(=O)NCc2ccncc2)S(=O)(=O)c2ccccc2[N+](=O)[O-])c(OC)c1	x	-21	0.019	1	x
COC(=O)c1sc2cc([N+](=O)[O-])cc(SCC(C)C)c2c1N	-51	-1	0.6	11*	7
Cc1ccccc1NC(=S)NC(NC(=O)COc1ccccc1)C(Cl)(Cl)Cl (configuration not stated)	-17	-6	x	3	-2
COc1ccc(CCNS(=O)(=O)c2ccc3c(c2)OCCO3)cc1	-26	-14	0.36	1	-1
COc1ccc(CNC(=O)c2ccc(Br)o2)cc1	-42	18	0.28	1	5
Clc1ccc2nnnc(-c3ccccc3)c2c1	46*	-12	0.47	0	3
O=C(N/N=C/c1cccc2cccnc12)c1ccccc1O	x	x	1.7	x	x
Cc1ccc(S(=O)(=O)Nc2ccc(N=Nc3ccc(O)cc3)cc2)cc1	-17	71*	0.019	11*	-5
O=C(Nc1ccn(Cc2ccc(Cl)cc2)n1)c1ccccc1	x	6	-2	1	x
CC(C)(C)n1nc(-c2ccc(F)cc2)c2c(N)ncnc21	88*	39	0.14	0	-6
O=C(COc1ccc(-c2ccccc2)cc1)N/N=C/c1cc(O)ccc1Br	-15	96*	-0.021	1	-6
SMILES	Yeast growth inh	WT yeast gro inh	Cl transport mod	RAM network inh	Yeast lifespan up
CCC12CN3CC(CC)(CN(C1)C3c1c(O)ccc3ccccc13)C2=O (configuration not stated)	-38	14	0.11	0	26*
CN(C)C(=O)/C(C#N)=C\c1cc(Br)c(Sc2ccc(Cl)cc2)o1	-19	88*	-1.3	7	1
C/C(Cn1nnc([N+](=O)[O-])n1)=N\NC(=O)c1ccc(O)cc1	x	x	-0.1	x	x
COc1ccc(N(C(=O)c2cnccn2)C(C(=O)NC2CCCCC2)c2ccc(O)cc2)cc1 (configuration not stated)	x	-2	x	0	x
CC1=C(C)/C(=N\OS(=O)(=O)c2ccc(C)cc2)C=CC1=O	99*	85	-1.2	0	-10
CCCc1ccc(C(=O)NC(=O)c2ccccc2O)cc1	x	x	-0.88	x	x
CC(=O)Nc1cccc(NC(=O)c2cc(-c3cccnc3)nc3ccc(Cl)cc23)c1	x	-4	-0.19	9.3*	x
